{
  "source": "ChEMBL document CHEMBL1122685",
  "about": "“Identification of an acridine photoaffinity probe for trypanocidal action” (1984)",
  "assay_type_in_all_cases": "functional",
  "key": {"Trypanosoma brucei [1]": {"test_system": "Trypanosoma brucei", "assay": "Compound is evaluated for trypanocidal activity against Trypanosoma brucei, by exposing the parasites directly to compound prior to injection to mice at 10 E-6 M concentration in dark conditions", "how_it_was_run": "(§1)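 T. brucei EATRO 110 was separated from blood on DEAE-cellulose and washed in Tris-saline-glucose (TSG). Parasites at 5×10^6/mL in TSG were gently rotated 10 min with drug at the final concentration, kept dark under a red safelight until injection. Swiss mice, five per group, received 5×10^5 parasites ip in 0.1 mL. Read-out was mean days survival ±SD over 30 days, against untreated-parasite controls.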"}, "Trypanosoma brucei [2]": {"test_system": "Trypanosoma brucei", "assay": "Compound is evaluated for trypanocidal activity against Trypanosoma brucei, by exposing the parasites directly to compound prior to injection to mice at 10 E-6 M concentration in presence of light", "how_it_was_run": "(§2)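 DEAE-purified T. brucei EATRO 110 at 5×10^6/mL in TSG was mixed with drug at the final concentration by gentle rotation for 10 min. Samples were light-activated for 10 min under a 30W fluorescent lamp 4 cm above. 5×10^5 treated parasites in 0.1 mL were injected ip into Swiss mice, five per group. Survival was scored daily for 30 days and reported as mean days ±SD, with untreated controls.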"}, "Trypanosoma brucei [3]": {"test_system": "Trypanosoma brucei", "assay": "Compound is evaluated for trypanocidal activity against Trypanosoma brucei, by exposing the parasites directly to compound prior to injection to mice at 10 E-4 M concentration in dark conditions", "how_it_was_run": "as §1"}, "Trypanosoma brucei [4]": {"test_system": "Trypanosoma brucei", "assay": "Compound is evaluated for trypanocidal activity against Trypanosoma brucei, by exposing the parasites directly to compound prior to injection to mice at 10 E-4 M concentration in presence of light", "how_it_was_run": "as §2"}, "Trypanosoma brucei [5]": {"test_system": "Trypanosoma brucei", "assay": "Compound is evaluated for trypanocidal activity against Trypanosoma brucei, by exposing the parasites directly to compound prior to injection to mice at 10 E-5 M concentration (pre) in dark conditions", "how_it_was_run": "(§3)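 Drug was preirradiated 1 h with visible light, then added at the final concentration to T. brucei EATRO 110 (5×10^6/mL in TSG) and rotated 10 min. The parasites were then kept dark with a red safelight. Swiss mice, five per group, were injected ip with 0.1 mL holding 5×10^5 parasites. Mean days survival ±SD was scored over 30 days against untreated-parasite controls.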"}, "Trypanosoma brucei [6]": {"test_system": "Trypanosoma brucei", "assay": "Compound is evaluated for trypanocidal activity against Trypanosoma brucei, by exposing the parasites directly to compound prior to injection to mice at 10 E-5 M concentration (pre) in presence of light", "how_it_was_run": "(§4)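 Compound was irradiated 1 h before contact with T. brucei EATRO 110 (5×10^6/mL in TSG, final drug concentration). After 10 min gentle rotation, the mixture was irradiated again for 10 min under a 30W fluorescent lamp at 4 cm. 5×10^5 parasites in 0.1 mL were given ip to five Swiss mice per group. Read-out was mean days survival ±SD over 30 days, with untreated controls.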"}, "Trypanosoma brucei [7]": {"test_system": "Trypanosoma brucei", "assay": "Compound is evaluated for trypanocidal activity against Trypanosoma brucei, by exposing the parasites directly to compound prior to injection to mice at 10 E-5 M concentration in dark conditions", "how_it_was_run": "as §1"}, "Trypanosoma brucei [8]": {"test_system": "Trypanosoma brucei", "assay": "Compound is evaluated for trypanocidal activity against Trypanosoma brucei, by exposing the parasites directly to compound prior to injection to mice at 10 E-5 M concentration in presence of light", "how_it_was_run": "as §2"}, "Trypanosoma brucei [9]": {"test_system": "Trypanosoma brucei", "assay": "Trypanocidal activity against Trypanosoma brucei, exposure of parasites to compound prior to injection into mice at 10 e-5 M concentration in dark conditions", "how_it_was_run": "as §1"}, "Trypanosoma brucei [10]": {"test_system": "Trypanosoma brucei", "assay": "Trypanocidal activity against Trypanosoma brucei, exposure of parasites to compound prior to injection into mice at 10 e-6 M concentration in dark conditions", "how_it_was_run": "as §1"}, "Trypanosoma brucei [11]": {"test_system": "Trypanosoma brucei", "assay": "Compound is evaluated for trypanocidal activity against Trypanosoma brucei, by exposing the parasites directly to compound prior to injection to mice at 10 e-7 M concentration in dark", "how_it_was_run": "as §1"}, "Trypanosoma brucei [12]": {"test_system": "Trypanosoma brucei", "assay": "Compound is evaluated for trypanocidal activity against Trypanosoma brucei, by exposing the parasites directly to compound prior to injection to mice at 10 E-5 M concentration in presence of lightin", "how_it_was_run": "as §2"}, "Trypanosoma brucei [13]": {"test_system": "Trypanosoma brucei", "assay": "Compound is evaluated for trypanocidal activity against Trypanosoma brucei, by exposing the parasites directly to compound prior to injection to mice at 10 E-6 M concentration (pre) in dark conditions", "how_it_was_run": "as §3"}, "Trypanosoma brucei [14]": {"test_system": "Trypanosoma brucei", "assay": "Compound is evaluated for trypanocidal activity against Trypanosoma brucei, by exposing the parasites directly to compound prior to injection to mice at 10 E-6 M concentration (pre) in presence of light.", "how_it_was_run": "as §4"}, "Trypanosoma brucei [15]": {"test_system": "Trypanosoma brucei", "assay": "Compound is evaluated for trypanocidal activity against Trypanosoma brucei, by exposing the parasites directly to compound prior to injection to mice at 10 E-7 M concentration in dark conditions", "how_it_was_run": "as §1"}, "Trypanosoma brucei [16]": {"test_system": "Trypanosoma brucei", "assay": "Compound is evaluated for trypanocidal activity against Trypanosoma brucei, by exposing the parasites directly to compound prior to injection to mice at 10 E-7 M concentration in presence of light", "how_it_was_run": "as §2"}},
  "data": [
    {"smiles": "Nc1ccc2cc3ccccc3nc2c1", "values": [
      {"measurement": "Activity", "setting": "Trypanosoma brucei [1]", "value": 4.9},
      {"measurement": "Activity", "setting": "Trypanosoma brucei [2]", "value": 5.7},
      {"measurement": "Activity", "setting": "Trypanosoma brucei [3]", "value": 6.9},
      {"measurement": "Activity", "setting": "Trypanosoma brucei [4]", "value": 30},
      {"measurement": "Activity", "setting": "Trypanosoma brucei [5]", "value": 6.7},
      {"measurement": "Activity", "setting": "Trypanosoma brucei [6]", "value": 30},
      {"measurement": "Activity", "setting": "Trypanosoma brucei [7]", "value": 6.6},
      {"measurement": "Activity", "setting": "Trypanosoma brucei [8]", "value": 30}
    ]},
    {"smiles": "N=C(N)c1ccc(/N=N/Nc2ccc(C(=N)N)cc2)cc1", "note": "[DIMINAZENE]", "values": [
      {"measurement": "Activity", "setting": "Trypanosoma brucei [9]", "value": 19.2},
      {"measurement": "Activity", "setting": "Trypanosoma brucei [10]", "value": 10.8},
      {"measurement": "Activity", "setting": "Trypanosoma brucei [11]", "value": 5}
    ]},
    {"smiles": "Nc1ccc2cc3ccc(N)cc3nc2c1", "note": "[PROFLAVINE]", "values": [
      {"measurement": "Activity", "setting": "Trypanosoma brucei [12]", "value": 30},
      {"measurement": "Activity", "setting": "Trypanosoma brucei [13]", "value": 7.2},
      {"measurement": "Activity", "setting": "Trypanosoma brucei [14]", "value": 20.6},
      {"measurement": "Activity", "setting": "Trypanosoma brucei [1]", "value": 5.5},
      {"measurement": "Activity", "setting": "Trypanosoma brucei [2]", "value": 30},
      {"measurement": "Activity", "setting": "Trypanosoma brucei [15]", "value": 6.3},
      {"measurement": "Activity", "setting": "Trypanosoma brucei [16]", "value": 8.1},
      {"measurement": "Activity", "setting": "Trypanosoma brucei [3]", "value": 30},
      {"measurement": "Activity", "setting": "Trypanosoma brucei [4]", "value": 30},
      {"measurement": "Activity", "setting": "Trypanosoma brucei [7]", "value": 12}
    ]}
  ]
}
